Type in all cases: functional, cell-based
One test concerns K562. Description: Cytotoxicity against human K562 cells after 72 hrs by MTT assay. Particulars: K562, 72 h. Put shortly:
(§1)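 Suspension cultures (BV-173 pre-B-cell leukemia or K-562 chronic myeloid leukemia, from DSMZ) kept in log phase in RPMI-1640 with 10% FBS and 2 mM L-glutamine, 37 °C, humidified 5% CO2. Compounds dissolved in DMSO and diluted in RPMI-1640, final DMSO at most 0.5%. Exposure 72 h, MTT-dye reduction read-out. Six wells per concentration, experiments in triplicate, IC50 from concentration-response fits.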
(Tetrazolium assays rely on reduction of a dye to a coloured formazan, in cell work by metabolically active cells.)

For test [1], the system named is BV-173. Kind of test: Induction of apoptosis in BV173 cells assessed as DNA fragmentation at 2.5 uM after 24hrs. The conditions noted are these: Homo sapiens. Put shortly: (§2)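 Apoptosis assay: exponentially growing BV-173 cells, 1 × 10⁶, exposed 24 h to compound or etoposide, with solvent-treated cells as controls. DNA was extracted from the cytosolic fraction and examined for fragmentation as laddering beside a DNA-laddering marker.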

The test system of test [2] is BV-173. Kind of test: Cytotoxicity against human BV173 cells after 72 hrs by MTT assay. The conditions noted are these: BV-173, 72 h. A digest of the protocol:
as §1

For test [3], the system named is BV-173. Description: Induction of apoptosis in BV173 cells assessed as DNA fragmentation at 0.25 uM after 24hrs. Particulars: Homo sapiens, 2.5 uM, in the assay text read “2.5 uM” for “0.25 uM”. A digest of the protocol: as §2

One may read the IC50 as the concentration needed to halve the response being measured. Read a low IC50 as inhibition by little substance.

Active and inactive are the calls of the source. The rule behind the calls is not given here.

With `COc1ccc(/C=C/C(=O)c2ccc3c(c2)oc(=O)n3CN2CCSCC2)cc1`, the results for the IC50 in the test on K562 and in the test with BV-173 [2] were 21.2 µM and 6.1 µM, respectively. For the same compound, in the test with BV-173 [1], the outcome was Active.
`O=C(/C=C/c1ccccc1)c1ccc2c(c1)oc(=O)n2CN1CCN(Cc2ccccc2)CC1`: the figures for the IC50 in the test with K562 and with BV-173 [2] were 29.5 µM and 9.4 µM, respectively.
In the case of `COc1ccc(/C=C/C(=O)c2ccc3c(c2)oc(=O)n3CN2CCN(Cc3ccccc3)CC2)cc1`, the values for the IC50 with K562 and with BV-173 [2] were 24.2 µM and 6.2 µM, respectively.
On to `COc1ccc(/C=C/C(=O)c2ccc3c(c2)oc(=O)n3CN2CCOCC2)cc1`, for which the half-inhibitory concentration (IC50) in the test with K562 was found to be 22.7 µM; with BV-173 [2], 4.7 µM.
Take `CN(C)Cn1c(=O)oc2cc(C(=O)/C=C/c3ccccc3)ccc21`: the half-inhibitory concentration (IC50) worked out at 27.2 µM with K562 and 6.6 µM in the test with BV-173 [2].
With `COc1ccc(/C=C/C(=O)c2ccc3c(c2)oc(=O)n3CN2CCCCC2)cc1`, the IC50 with BV-173 [2] is 15.3 µM. That is a double-digit micromolar value.
Turning to `COc1ccc(/C=C/C(=O)c2ccc3c(c2)oc(=O)n3CN(C)C)cc1`, 17.7 µM corresponded to half-maximal inhibition in the test on BV-173 [2] (IC50).
On to `COc1ccc(/C=C/C(=O)c2ccc3c(c2)oc(=O)n3CN2CCN(c3ccccc3OC)CC2)cc1`, for which the concentration for half-maximal inhibition (IC50) in the test on K562 was found to be 12.4 µM; with BV-173 [2] it was 5.4 µM. In addition, the result in the test with BV-173 [1] was Active.
As for `O=C(/C=C/c1ccccc1)c1ccc2c(c1)oc(=O)n2CN1CCOCC1`, the IC50 in the test with K562 amounted to 31.7 µM; in the test on BV-173 [2] it was 7.4 µM.
For the compound `COc1cc([C@@H]2c3cc4c(cc3[C@@H](O[C@@H]3O[C@@H]5CO[C@@H](C)O[C@H]5[C@H](O)[C@H]3O)[C@H]3COC(=O)[C@H]23)OCO4)cc(OC)c1O` [ETOPOSIDE], the half-inhibitory concentration (IC50) is 3.1 µM in the test with K562 and 0.9 µM with BV-173 [2]. Further, in the test on BV-173 [3], the outcome was Active.
On to `O=C(/C=C/c1ccccc1)c1ccc2c(c1)oc(=O)n2CN1CCCCC1`, for which the IC50 with K562 turned out to be 38.3 µM; in the test with BV-173 [2], 8.2 µM.
`COc1ccc(/C=C/C(=O)c2ccc3[nH]c(=O)oc3c2)cc1` registered an IC50 with BV-173 [2] of 9.2 µM.
As to `O=C(/C=C/c1ccccc1)c1ccc2c(c1)oc(=O)n2CN1CCSCC1`, the concentration for half-maximal inhibition (IC50) with K562 is 42.2 µM; in the test with BV-173 [2], 7.9 µM.
The compound `O=C(/C=C/c1ccccc1)c1ccc2[nH]c(=O)oc2c1` gave a half-inhibitory concentration (IC50) in the test with BV-173 [2] of 18.4 µM.
`COc1ccccc1N1CCN(Cn2c(=O)oc3cc(C(=O)/C=C/c4ccccc4)ccc32)CC1`: the values for the half-maximal inhibitory concentration (IC50) in the test with K562 and in the test on BV-173 [2] were 30.1 µM and 9.2 µM, respectively.
